This is one part of a sample in which hits are shown more often than they occur.
bCat KO growth = beta-catenin-lacking colon tumor cell growth suppression | viability, % at 10 µM | AID 818 | HCT116 beta-catenin knockout viability, CellTiter-Glo, 60 h; hits give low values | actives 1.5% (n = 140,000);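 active = viability at or under a set limit, the compound median less 4 SD, cut at about 6% in these data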;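 also: 0% = Hyamine 1622 control at 20 µM and 100% = untreated cell control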
Lung fibro prol = blocks proliferation of human lung fibroblasts | LL 47 human lung fibroblast viability, ATP luminescence; hits give low values | AID 719 | viability, % at 10 µM | actives 1.1% (n = 85,000);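 active = viability at or below 50% in the single dose screen; inactive = viability above 50%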;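 also: compound exposure lasted 72 h before the ATP readout; 100% = median luminescence of untreated cell-only wells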
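material = human LL 47 lung fibroblast cells | dosing = compounds added from tenfold dosing solution, 0.1% DMSO final | timing = overnight cell rest, 72 h compound treatment at 37 °C | measured by = CellTiter-Glo luminescence measuring cellular ATP | evaluation = % viability versus median cells-only luminescence | control set = cell-only wells, no compound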
HUVEC prolif 384 = blocks proliferation of human endothelial cells. HUVEC proliferation, CellTiter-Glo luminescence, 72 h; hits give low values. viability, % at 10 µM (by protocol). actives 1.1% (n = 86,000). AID 648;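 active = viability at or below 30%; inactive = viability above 30%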;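 also: 100% = median luminescence of DMSO-only cell control wells on each plate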
PTK2B oligo ant = Pyk2 (human) oligomerization antagonism | Q14289 | Q293 cells, Pyk2 FERM NanoBiT luminescence; hits give low values | z-score (the deposit names both 25 µM and 10 µM) | actives 0.83% (n = 99,000) | AID 1347419;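 active = Z-score of -3 or lower, scaled per plate to the spread of control and sample wells; inactive = z-score above -3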;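 also: negative z-score means lost luminescence so less FERM oligomerization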
H69AR inhibit = growth inhibitors of human H69AR lung tumor cells; actives 6% (n = 85,000); viability, % at 10 µM; AID 598; H69AR lung tumor viability, ATP luminescence, 72 h; hits give low values;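 active = viability at or below 40%; inactive = viability above 40%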;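 also: multidrug resistant small cell line overexpressing MRP-1 efflux transporter; 100% = mean luminescence of untreated control wells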
HCT116 PTEN-null = growth suppressors of cells with PTEN tumor suppressor deletion | HCT116 PTEN-null viability, CellTiter-Glo, 60 h; hits give low values | viability, % at 10 µM | actives 1.2% (n = 140,000);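 active = viability at or below a set limit, 4 SD under the median of all tested compounds, cut at about 3.7% in these data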;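 also: PTEN knockout HCT116 line with beta catenin targeted HCT116 as companion control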
Active calls of the source: *; / = no result shown.

SMILES | bCat KO growth | Lung fibro prol | HUVEC prolif 384 | PTK2B oligo ant | H69AR inhibit | HCT116 PTEN-null
O=S(=O)(NCc1ccccc1)c1ccc(S(=O)(=O)N(Cc2ccccn2)C2CCCC2)cc1 | 79 | 94 | 80 | -0.35 | 72 | 77
Cc1cc(C)c(C#N)c(SCC(=O)Nc2ccc3c(c2)OCO3)n1 | 112 | 104 | 106 | 0.08 | 104 | 103
Cc1c(CC=C(Cl)Cl)c(=O)[nH]c2c(C)cccc12 | 84 | / | / | / | / | 85
C1=C(CCNCC2CCCCC2)CCCC1 | 64 | / | / | 1.1 | / | 59
Cc1ccc2nc(/C(C#N)=C\c3ccc(N4CCOCC4)o3)[nH]c2c1 | 76 | 84 | 76 | 0.19 | 5.5* | 62
COc1cc(C(=O)Nc2sc3c(c2C#N)CCN(C(C)=O)C3)cc(OC)c1OC | 87 | 95 | 75 | / | 23* | 65
CSCCC(NC(=O)c1cc([N+](=O)[O-])ccc1Cl)C(=O)O (configuration not stated) | 112 | / | / | / | / | 89
COc1ccc(Cn2c3nc4ccccc4nc3c3c(=O)n(Cc4ccco4)c(C)nc32)cc1 | / | 42* | 49 | / | 4.5* | /
COc1ccc(NC(=O)NCCCN2CCN(c3cc(C)ccc3C)CC2)cc1 | 1.4* | 90 | 73 | / | 61 | 1.4*
O=C(C1=NNCC1c1ccc(Cl)cc1)C1CO1 (configuration not stated) | 2.2* | / | / | / | / | 2.1*
CC(C)CCNC(=O)NC(=O)COC(=O)/C=C/c1cnc2ccccc2n1 | 81 | / | / | -1.2 | / | 87
C=CCn1c(C)cc(C(=O)CSc2nnc(NCc3ccccc3)s2)c1C | 21 | 53 | 58 | -0.58 | 25* | 37
O=C(CCC1N=C2c3ccccc3N=C(SCc3ccc(F)cc3)N2C1=O)NCc1ccco1 (configuration not stated) | 102 | 104 | 88 | 0.29 | 66 | 90
Cc1nn(-c2ccccc2)c2c1C1(C(=O)N3c4c(cccc41)C(C)CC3(C)C)C(C#N)=C(N)O2 (configuration not stated) | 81 | 100 | 77 | -2.2 | 39* | 77
CCOC(=O)Cc1cc(=O)n2[nH]c(C)c(-c3ccc(OC)cc3)c2n1 | 103 | 100 | 89 | 0.23 | 76 | 103
CN(CCOC(=O)c1cccc(F)c1)Cc1ccccc1 | 96 | / | / | / | / | 105
O=C(Cc1cccc2ccccc12)N/N=C/c1ccc(OC(=O)/C=C/c2ccco2)cc1 | 67 | 94 | 78 | 0.89 | 24* | 66
c1cnc2c(c1)ccc1cccnc12 | 6.0* | / | / | / | / | 5
CCOC(=O)c1[nH]c2cc(OC)c(OC)cc2c1NC(=O)c1ccc2c(c1)OCO2 | 102 | 68 | 88 | 0.43 | 26* | 112
CCCCn1nc(C(=O)N[C@@H](CCSC)c2nc3ccccc3[nH]2)c2ccccc2c1=O | 46 | 97 | 76 | -1.9 | 36* | 42
CCOC(=O)c1sc(NC(=O)Nc2cccc(Cl)c2)cc1C | 3.6* | / | / | -1.6 | / | 2.4*
C=CCN1C(=Nc2cccnc2)SCC1(O)c1ccc(C)cc1 (configuration not stated) | 20 | 86 | 1.8* | / | 34* | 27
Cc1ccc(NC(=S)NNC(=O)c2ccc(N3CCOCC3)c([N+](=O)[O-])c2)cc1C | 87 | / | / | / | / | 72
COc1ccc(NC(=O)COC(=O)CC2CC3CCC2C3)c([N+](=O)[O-])c1 (configuration not stated) | 95 | / | / | / | / | 93
N#CC1=C(SCC(=O)c2ccc(Cl)cc2)NC2=C(C(=O)CCC2)C1c1ccco1 (configuration not stated) | 18 | 54 | 52 | -0.26 | 13* | 16
SMILES | bCat KO growth | Lung fibro prol | HUVEC prolif 384 | PTK2B oligo ant | H69AR inhibit | HCT116 PTEN-null
Cc1ccccc1N1CCN(c2ccc(NC(=O)C3CCCCC3C(=O)O)cc2)CC1 (configuration not stated) | 82 | / | / | / | / | 78
O=C(NNC(=O)C(c1ccccc1)c1ccccc1)c1ccccn1 | 4.8* | / | / | / | / | 6
O=C(CSc1nc2[nH]ncc2c(=O)n1-c1ccccc1)c1ccc2c(c1)OCCO2 | 72 | 89 | 56 | -1.8 | 17* | 71
Oc1ccc(-c2nc3ccccn3c2NCc2ccco2)cc1 | 86 | 107 | 88 | 0.1 | 82 | 91
CN1C(=O)/C(=C/C=C2\SCCN2C)SC1=S | 100 | / | / | / | / | 89
Cc1ccc2nc(NCc3ccccc3)[nH]c2c1 | 19 | 53 | 43 | 0.4 | 22* | 21
CC(C)(C)c1ccc(CN2N=Nc3ccccc3S2(=O)=O)cc1 | 73 | 17* | 9.6* | 0.59 | 0.7* | 71
[N-]=[N+]=NC1C[C@H](n2ccc(=O)[nH]c2=O)O[C@@H]1CO (some centres not stated) | 1.1* | / | / | / | / | 1.0*
O=C(CSc1nnc(-c2cccs2)n1-c1ccccc1)N1CCc2ccccc21 | / | / | 95 | / | 16* | /
COc1ccc(NS(=O)(=O)c2ccc(NC(=O)c3ccc(N(C)S(C)(=O)=O)cc3)cc2)c(OC)c1 | 71 | / | / | 0.42 | / | 66
CCN1CNC(=S)N(C(C)c2ccccc2)C1 (configuration not stated) | 92 | / | / | / | / | 95
CCOC(=O)c1c(NC(C)=O)sc2c1C1CCN2CC1 | / | 99 | 100 | 0.77 | 79 | /
C=CCSc1nc2ccccc2n1C(=O)/C=C/c1cc(OC)c(OC)c(OC)c1 | 3.1* | / | / | -1.7 | / | 2.4*
Cc1ccc(C2CC(c3ccccc3OC(F)F)Nc3ncnn32)cc1 (configuration not stated) | 88 | / | / | 0.5 | / | 94
CC(C)(C)NS(=O)(=O)c1ccc(NC(=O)C(Sc2ccccc2)c2ccccc2)cc1 (configuration not stated) | 1.6* | / | / | -0.83 | / | 1.6*
Cc1ccc(-c2nnn(CC(=O)N(CC(=O)NCC3CCCO3)c3ccc(F)c(Cl)c3)n2)o1 (configuration not stated) | 102 | 98 | 90 | -0.23 | 86 | 96
CCn1c(SCC(=O)Nc2cc3oc4ccccc4c3cc2OC)nnc1-c1cccs1 | 62 | 100 | 48 | -2.2 | 2.3* | 68
N#CCc1ccc(NS(=O)(=O)c2ccc(C3CCCCC3)cc2)cc1 | 56 | / | / | / | / | 70
CCOC(=O)C1=C(C)N=c2s/c(=C3/C(=O)Nc4ccccc43)c(=O)n2C1c1ccc(C)cc1 (configuration not stated) | 106 | 88 | 3.2* | -0.1 | 1.8* | 91
O=C(c1ccc(Br)o1)N1CCN(c2ccc3nnc(-c4ccc(F)cc4)n3n2)CC1 | 93 | 101 | 86 | / | 62 | 85
COc1ccc(Nc2nc(-c3cccc([N+](=O)[O-])c3)nc3ccccc23)cc1 | 19 | / | / | / | / | 12
C/C(=N\Nc1ccc([N+](=O)[O-])cc1[N+](=O)[O-])C(C)(C)C(C(=O)O)C(=O)O | 104 | / | / | 0.18 | / | 104
Cc1ccc(C(O)(C(=O)NNS(=O)(=O)c2ccc(C)cc2)c2ccc(C)cc2)cc1 | 97 | / | / | / | / | 89

Screens from PubChem BioAssay.
